The values below come from ChEMBL document CHEMBL5376016, “Synthesis of novel rapanone derivatives via organocatalytic reductive C-alkylation: biological evaluation of antioxidant properties, in vivo zebrafish embryo toxicity, and docking studies” (RSC Med Chem, 2024).

A short description of data set [1]: Acute toxicity in zebrafish embryo assessed as survival rate at 96 hrs post fertilization relative to control. The following applies: in vivo, read-out: Activity. Set-up: species or system Danio rerio; concentration or dose not given beside the values. A digest of the protocol: (§1)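 Lethality endpoints were coagulation and absence of heartbeat, checked by inverted microscope. Survival was compared with untreated embryos across three independent experiments; mean ± SD, ANOVA.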

Data set [2] can be described thus: Antioxidant activity assessed as ABTS radical scavenging activity after 6 mins by spectrophotometric analysis. The class given is functional.
Data set [3] can be described thus: Acute toxicity in zebrafish embryo assessed as survival rate at 20 uM measured after 96 hrs post fertilization relative to control. Set-up: species or system Danio rerio. The following applies: in vivo. In a few lines: as §1
A short description of data set [4]: Antioxidant activity assessed as DPPH radical scavenging activity after 30 mins by spectrophotometric analysis relative to control. The class given is functional. Set-up: concentration or dose not given beside the values. A digest of the protocol: (§2)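 Ascorbic acid was the reference standard. For DPPH, 0.2 mM DPPH in methanol was kept in the dark, mixed with compound at 5–160 µM (DMSO stock), and incubated 30 min in the dark at room temperature, then A517 was read. %RSA = (Ac−As)/Ac×100. Triplicate runs; IC50 taken from the plot of % scavenging versus concentration.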

The nature of data set [5]: Acute toxicity in zebrafish embryo assessed as hatching rate at 20 to 160 uM measured after 48 hrs post fertilization relative to control. Set-up: species or system Danio rerio. The following applies: in vivo, dose 20-160 µM. A digest of the protocol:
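Controls were water and water with 0.5% DMSO. Incubation at 26.8 ± 1 °C, 20 embryos per well. Hatching scored over 0–96 hpf under an inverted microscope. Triplicate, three independent experiments; mean ± SD; ANOVA.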

Data set [6] is described as follows: Acute toxicity in zebrafish embryo assessed as morphological changes at upto 160 uM measured after 48 hrs post fertilization relative to control. Also noted: species or system Danio rerio. The following applies: in vivo. In a few lines:
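Wild-type Danio rerio embryos were exposed in milli-Q water with compound dissolved in DMSO (≤0.25 v/v final). Controls were milli-Q water and water with DMSO. Embryos were held at 26.8 ± 1 °C and scored by inverted microscope at 24–96 hpf, after exposure at 160 µM, for bent spine, yolk sac edema, pericardial edema, short tail and bent tail.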

Data set [7] in a line: Acute toxicity in zebrafish embryo assessed as survival rate at 160 uM measured after 96 hrs post fertilization relative to control. Also noted: species or system Danio rerio. The following applies: in vivo. A digest of the protocol:
as §1

A short description of data set [8]: Antioxidant activity assessed as DPPH radical scavenging activity after 30 mins by spectrophotometric analysis. The class given is functional. In a few lines: as §2
Data set [9] in a line: Antioxidant activity assessed as ABTS radical scavenging activity after 6 mins by spectrophotometric analysis relative to control. Format: functional. Set-up: concentration or dose not given beside the values.

For `CCCCCCCCCCCC1=C(O)C(=O)C(Cc2ccc(C(C)C)cc2)=C(O)C1=O`, in [1], the survival at 96 h worked out at 70%. Besides, the results for the IC50 in data set [2] and in data set [8] were 1910 nM and 1900 nM, respectively. In addition, in data set [3], the survival at 96 h, 20 µM stood at 52%. Also, the Activity in data set [4] was 86%; in data set [5], 75.66%; in data set [6], “Non-Toxic”; in [9], 87.2%. The survival at 96 h, 160 µM in data set [7] turned out to be 70%.

Consider `CCCCCCCCCCCC1=C(O)C(=O)C(Cc2ccccc2O)=C(O)C1=O`, for which the survival at 96 h in data set [1] amounted to 70%. The IC50 in [2] was 2870 nM; in data set [8], 3050 nM. Moreover, in data set [3], the survival at 96 h, 20 µM was determined as 52%. The Activity is 71.1% in [4], 75.66% in data set [5], “Non-Toxic” in data set [6] and 75.1% in [9]. Further, the survival at 96 h, 160 µM in data set [7] is 70%.

With `CCCCCCCCCCCC1=C(O)C(=O)C(Cc2ccc(N(C)C)cc2)=C(O)C1=O`, the survival at 96 h in [1] amounted to 70%. Also, the half-inhibitory concentration (IC50) in [2] amounted to 2910 nM; in data set [8], 3370 nM. The survival at 96 h, 20 µM in [3] stood at 52%. For the same compound, the Activity in data set [4] was 71.1%; in data set [5], 75.66%; in data set [6], “Non-Toxic”; in [9], 75.1%. In addition, the survival at 96 h, 160 µM in data set [7] is 70%.

Turning to `CCCCCCCCCCCC1=C(O)C(=O)C(Cc2ccccc2)=C(O)C1=O`, the survival at 96 h in data set [1] was found to be 70%. The half-maximal inhibitory concentration (IC50) in data set [2] was 2710 nM; in data set [8], 3180 nM. Further, the survival at 96 h, 20 µM in [3] was found to be 52%. The Activity in data set [4] is 71.1%; in data set [5], 75.66%; in data set [6], “Non-Toxic”; in data set [9], 80.2%. Also, the survival at 96 h, 160 µM in [7] came to 70%.

As for `CCCCCCCCCCCC1=C(O)C(=O)C(Cc2cc(OC)c(OC)c(OC)c2)=C(O)C1=O`, in data set [1], the survival at 96 h amounted to 70%. For the same compound, the values for the IC50 in data set [2] and in [8] were 2480 nM and 2950 nM, respectively. Besides, the survival at 96 h, 20 µM in data set [3] turned out to be 52%. For the same compound, the Activity was 80% in data set [4], 75.66% in data set [5], “Non-Toxic” in data set [6] and 80.2% in data set [9]. Besides, the survival at 96 h, 160 µM in [7] was 70%.

With `CCCCCCCCCCCC1=C(O)C(=O)C(Cc2ccc(O)cc2)=C(O)C1=O`, in data set [1], the survival at 96 h was 70%. The IC50 turned out to be 2700 nM in [2] and 2830 nM in data set [8]. Also, the survival at 96 h, 20 µM in data set [3] is 52%. Also, the Activity is 80% in data set [4], 75.66% in data set [5], “Non-Toxic” in data set [6] and 75.1% in [9]. For the same compound, in data set [7], the survival at 96 h, 160 µM was 70%.

Regarding `CCCCCCCCCCCC1=C(O)C(=O)C(Cc2ccc(C)cc2)=C(O)C1=O`, in data set [1], the survival at 96 h stood at 70%. Besides, the IC50 in data set [2] and in [8] was 1810 nM in each case. In addition, the survival at 96 h, 20 µM in [3] is 52%. In addition, the Activity in data set [4] is 89.4%; in data set [5], 75.66%; in data set [6], “Non-Toxic”; in data set [9] it was 90.3%. Also, the survival at 96 h, 160 µM in [7] was 70%.

For the compound `CCCCCCCCCCCC1=C(O)C(=O)C(Cc2ccc(OC)cc2)=C(O)C1=O`, the survival at 96 h in data set [1] was 70%. The IC50 in data set [2] stood at 2720 nM; in [8], 3160 nM. In data set [3], the survival at 96 h, 20 µM amounted to 52%. Also, the Activity was 71.1% in [4], 75.66% in [5], “Non-Toxic” in [6] and 80.2% in [9]. Also, the survival at 96 h, 160 µM in [7] is 70%.

On to `CCCCCCCCCCCC1=C(O)C(=O)C(Cc2ccccc2C)=C(O)C1=O`, for which, in data set [1], the survival at 96 h amounted to 70%. In addition, the IC50 was 2050 nM in data set [2] and 2510 nM in data set [8]. In addition, the survival at 96 h, 20 µM in [3] is 52%. Besides, the Activity in [4] is 80%; in data set [5], 75.66%; in data set [6] it was “Non-Toxic”; in [9], 80.2%. In addition, in data set [7], the survival at 96 h, 160 µM came to 70%.

The term IC50 denotes the concentration that gives 50% inhibition.
